Experimental data reported in ChEMBL document CHEMBL1125007 (J Med Chem, 1990).

What was measured:
[1] = Relative lipophilicity; type: physicochemical; conditions: octanol/water
Outline: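 Relative lipophilicity of the side-chain fragment -NH(CH2)nX-, calculated from substituent fragment values.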

UV4 (Cricetulus griseus) = experiment: Relative cytotoxic potency given as Hypersensitivity ratio of (IC50 for AA8 cell line) to (IC50 for UV4 cell line)
P388 [2] = experiment: Optimal dose (i.p.) given after inoculation with wild type 10 E 6 P388/W leukemia cell lines, measured on day 1; type: functional, Mus musculus
Outline: (§1)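 Single intraperitoneal dose given in 0.1 or 0.2 mL of 30% v/v ethanol-water on day 1 after intraperitoneal inoculation of 10^6 P388 leukemia cells. ILS is the percent increase in lifespan of treated tumor-bearing animals at that optimal dose.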

P388 [3] = experiment: Increase in life span of the drug treated animals against P388 leukemia when treated at a optimal dose of 30 mg/kg; type: functional; conditions: Mus musculus; outline: as §1
P388 [4] = experiment: Cytotoxicity against P388 leukemia cell line; type: functional, cell-based; conditions: Mus musculus
Outline: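 P388 murine leukemia cells kept in log phase in RPMI 1640 with 10% fetal calf serum. Drug was present in 96-well microcultures for the whole 72 h growth period. Final cell density was read by a slightly modified MTT method. IC50 is the nominal concentration cutting density to 50% of controls, with eight control cultures per plate.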

CHO-AA8 = experiment: Cytotoxicity against AA8 cell line; type: functional, cell-based; conditions: Cricetulus griseus
Outline: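 AA8 Chinese hamster ovary cells kept in log phase in Alpha MEM with 10% fetal calf serum. Drug was applied in 96-well microcultures for 18 h, then removed by three washes with fresh medium. Cells grew a further 72 h before cell density was read by methylene blue staining. IC50 is the nominal concentration cutting density to 50% of controls, with eight controls per plate.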

P388 [5] = experiment: Increase in life span of the drug treated animals against P388 leukemia when treated at a optimal dose of 45 mg/kg; type: functional; conditions: Mus musculus; outline: as §1
P388 [6] = experiment: Increase in life span of the drug treated animals against P388 leukemia when treated at a optimal dose of 8.9 mg/kg; type: functional; conditions: Mus musculus; outline: as §1
P388 [7] = experiment: Increase in life span of the drug treated animals against P388 leukemia when treated at a optimal dose of 26 mg/kg; type: functional; conditions: Mus musculus; outline: as §1
P388 [8] = experiment: Increase in life span of the drug treated animals against P388 leukemia when treated at a optimal dose of 65 mg/kg; No activity at all doses; type: functional, organism-based; set-up: dose 65 mg/kg; conditions: Mus musculus; outline: as §1
[9] = Rate constant for alkylation of 4-(4-nitrobenzyl)pyridine; type: ADME
Nucleic Acid [10] = experiment: pBR322/DHFR26 DNA crosslinking ability at a concentration of 0.2 uM determined after Agarose gel electrophoresis run for 4 hr; + indicates Significant crosslinking; type: functional
[11] = Rate constant for hydrolysis in aqueous acetone.; type: ADME; set-up: scale not given here; conditions: buffer
Nucleic Acid [12] = experiment: DNA crosslinking ability at a concentration of 0.2 uM determined after Agarose gel electrophoresis run for 24 hr; + indicates Significant crosslinking; type: functional
Nucleic Acid [13] = experiment: pBR322/DHFR26 DNA crosslinking ability at a concentration of 0.02 uM determined after Agarose gel electrophoresis run for 4 hr; + indicates Significant crosslinking; type: functional
P388 [14] = experiment: Increase in life span of the drug treated animals against P388 leukemia when treated at a optimal dose of 13.3 mg/kg; type: functional; conditions: Mus musculus; outline: as §1
Nucleic Acid [15] = experiment: DNA crosslinking ability at a concentration of 0.2 uM determined after Agarose gel electrophoresis run for 24 hr; ++ indicates extensive crosslinking; type: functional
Nucleic Acid [16] = experiment: pBR322/DHFR26 DNA crosslinking ability at a concentration of 0.2 uM determined after Agarose gel electrophoresis run for 4 hr; ++ extensive Significant crosslinking; type: functional
Nucleic Acid [17] = experiment: pBR322/DHFR26 DNA crosslinking ability at a concentration of 0.02 uM determined after Agarose gel electrophoresis run for 4 hr; +/- indicates Slight crosslinking; type: functional
P388 [18] = experiment: Increase in life span of the drug treated animals against P388 leukemia when treated at a optimal dose of 65 mg/kg; type: functional; conditions: Mus musculus; outline: as §1

SMILES | Relative lipophilicity [1] | HF (UV4 (Cricetulus griseus)) | OD (P388 [2]) [mg/kg] | IC50 (P388 [4]) [nM] | IC50 (CHO-AA8) [nM] | other results
Cl.ClCCN(CCCl)c1ccc(OCCNc2c3ccccc3nc3ccccc23)cc1 | -0.02 | 54 | 30 | 72 | 270 | ILS at 30 mg/kg (P388 [3]): 42%
O=C(O)CCCc1ccc(N(CCCl)CCCl)cc1 [CHLORAMBUCIL] |  | 58 |  | 7500 |  | 
ClCCN(CCCl)c1ccc(OCCCCNc2c3ccccc3nc3ccccc23)cc1 | 0.64 | 55 | 45 | 63 | 280 | ILS at 45 mg/kg (P388 [5]): 47%
Cl.Cl.Cl.Cl.ClCCN(CCCl)c1ccc(OCCCNc2c3ccccc3nc3ccccc23)cc1 | 0.26 | 54 | 8.9 | 47 | 380 | ILS at 8.9 mg/kg (P388 [6]): 27%
Cl.ClCCN(CCCl)c1ccc(SCCCCNc2c3ccccc3nc3ccccc23)cc1 | 1.22 | 21 | 26 | 490 | 1370 | ILS at 26 mg/kg (P388 [7]): 48%
ClCCN(CCCl)c1ccc(SCCCCCNc2c3ccccc3nc3ccccc23)cc1 | 1.76 | 19 |  | 380 |  | 
Cl.O=S(=O)(CCCNc1c2ccccc2nc2ccccc12)c1ccc(N(CCCl)CCCl)cc1 | -1.14 | 5.1 | 45 | 2600 | 9800 | ILS (P388 [8]): No activity
ClCCN(CCCl)c1ccc(CCCCCCNc2c3ccccc3nc3ccccc23)cc1 | 2.29 | 36 |  | 136 |  | KNBP [9]: 157000 s⁻¹; DNA crosslinking (Nucleic Acid [10]): Significant crosslinking; KH [11]: 33900 s⁻¹; DNA crosslinking (Nucleic Acid [12]): Significant crosslinking; DNA crosslinking (Nucleic Acid [13]): Significant crosslinking
Cl.Cl.Cl.Cl.ClCCN(CCCl)c1ccc(SCCCNc2c3ccccc3nc3ccccc23)cc1 | 0.79 | 18 | 13.3 | 360 | 1100 | ILS at 13.3 mg/kg (P388 [14]): 38%
Cl.Cl.Cl.Cl.ClCCN(CCCl)c1ccc(CCCCCNc2c3ccccc3nc3ccccc23)cc1 | 1.75 | 59 | 45 | 82 | 310 | ILS at 45 mg/kg (P388 [5]): 58%; KNBP [9]: 144000 s⁻¹; DNA crosslinking (Nucleic Acid [15]): extensive crosslinking; DNA crosslinking (Nucleic Acid [16]): extensive crosslinking; KH [11]: 32000 s⁻¹; DNA crosslinking (Nucleic Acid [13]): extensive crosslinking
O=S(=O)(CCCCCNc1c2ccccc2nc2ccccc12)c1ccc(N(CCCl)CCCl)cc1 | -0.38 | 1 |  | 750 |  | 
ClCCN(CCCl)c1ccc(OCCCCCNc2c3ccccc3nc3ccccc23)cc1 | 1.18 | 46 |  | 50 |  | DNA crosslinking (Nucleic Acid [12]): Significant crosslinking
Cl.O=S(=O)(CCNc1c2ccccc2nc2ccccc12)c1ccc(N(CCCl)CCCl)cc1 | -1.17 | 3.3 | 65 | 2300 | 18300 | ILS (P388 [8]): No activity
Cl.O=S(=O)(CCCCNc1c2ccccc2nc2ccccc12)c1ccc(N(CCCl)CCCl)cc1 | -0.92 | 1.4 | 30 | 1900 | 1700 | ILS (P388 [8]): No activity
Cl.Cl.Cl.Cl.ClCCN(CCCl)c1ccc(CCCNc2c3ccccc3nc3ccccc23)cc1 | 0.67 | 43 | 45 | 61 | 310 | ILS at 45 mg/kg (P388 [5]): 25%; KNBP [9]: 146000 s⁻¹; DNA crosslinking (Nucleic Acid [10]): Significant crosslinking; KH [11]: 14500 s⁻¹; DNA crosslinking (Nucleic Acid [12]): Significant crosslinking; DNA crosslinking (Nucleic Acid [17]): +/-
Cl.Cl.Cl.Cl.ClCCN(CCCl)c1ccc(CCCCNc2c3ccccc3nc3ccccc23)cc1 | 1.21 | 36 | 45 | 86 | 440 | ILS at 45 mg/kg (P388 [5]): 52%; KNBP [9]: 225000 s⁻¹; DNA crosslinking (Nucleic Acid [10]): Significant crosslinking; KH [11]: 20600 s⁻¹; DNA crosslinking (Nucleic Acid [12]): Significant crosslinking; DNA crosslinking (Nucleic Acid [17]): +/-
Cl.Cl.Cl.Cl.ClCCN(CCCl)c1ccc(SCCNc2c3ccccc3nc3ccccc23)cc1 | 0.42 | 24 | 65 | 372 | 1200 | ILS at 65 mg/kg (P388 [18]): 37%
